Measured values from different studies.
Target: Serine/threonine-protein kinase 3 (STK3, Homo sapiens, UniProt Q13188)
One construct used (Q13188 1-491): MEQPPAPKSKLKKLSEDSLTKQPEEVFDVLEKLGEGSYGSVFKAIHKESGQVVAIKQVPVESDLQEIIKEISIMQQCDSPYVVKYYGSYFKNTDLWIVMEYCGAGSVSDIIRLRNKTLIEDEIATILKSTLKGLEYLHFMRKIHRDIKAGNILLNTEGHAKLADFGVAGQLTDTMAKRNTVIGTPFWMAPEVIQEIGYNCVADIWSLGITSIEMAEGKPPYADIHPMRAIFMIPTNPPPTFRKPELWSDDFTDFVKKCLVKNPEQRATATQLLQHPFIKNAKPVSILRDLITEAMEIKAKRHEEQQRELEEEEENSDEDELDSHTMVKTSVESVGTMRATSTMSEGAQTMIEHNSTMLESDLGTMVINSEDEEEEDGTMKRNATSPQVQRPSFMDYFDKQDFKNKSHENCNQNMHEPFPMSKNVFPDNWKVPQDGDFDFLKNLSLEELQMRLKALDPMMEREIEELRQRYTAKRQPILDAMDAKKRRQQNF

| Compound | test | test system | setting | endpoint | value |
| --- | --- | --- | --- | --- | --- |
| Cc1ccc(Nc2nccc(N(C)c3ccc4c(C)n(C)nc4c3)n2)cc1S(N)(=O)=O | cell-free assay, inhibitor | – | 0.3 µM | inhibition | 1% |
| CC(C)(C)C(=O)c1sc(NC2CCCCC2)nc1N | enzyme activity, inhibitor | – | 10 µM | remaining activity | 104% |
| CN(C)C(=O)Cn1cc(-c2nc(C3(c4ccc(-c5cnc(N)nc5)cc4)CC3)no2)cn1 | cell-free assay, competition with immobilised ligand | – | 1 µM | remaining binding | 100% |
| CS(=O)(=O)CCNCc1ccc(-c2ccc3ncnc(Nc4ccc(OCc5cccc(F)c5)c(Cl)c4)c3c2)o1 | cell-free assay | – | 0.5 µM | remaining signal | 93.7% |
| Cn1nc(C(F)(F)F)cc1-c1cnc(N2CCc3cc(S(=O)(=O)Nc4c(F)cc(Cl)cc4F)cc(N4CCCC4=O)c32)nc1 | cell-free assay, competition with immobilised ligand | – | 1 µM | remaining binding | 90% |
| COc1cc(Nc2cnc(C#N)c(O[C@H](C)CN(C)C)n2)ncc1-c1cnn(C)c1 | enzyme activity, inhibitor, radiometric | – | 1 µM | remaining activity | 67% |
| FC(F)(F)Oc1cccc(-c2cnc3ccc(-c4ccncc4)nn23)c1 | enzyme activity, inhibitor, radiometric | – | 5 µM | activity vs control | 71% |
| CCN1CCC2(CC1)NC(=O)c1c(c3ccc(Cl)c(Cl)c3n1C)C2C#N (racemic) | thermal stability, DSF | – | 10 µM | ΔTm | -0.1 °C |
| CN(C)S(=O)(=O)c1ccc2c(c1)/C(=C/c1cc3c([nH]1)CCCC3)C(=O)N2 | cell-free assay | – | 0.5 µM | remaining signal | 24.3% |
| CCOC(=O)c1cc2cc(-c3cc(C(=O)NCc4ccc(C(=O)O)cc4)nn3C)ccc2[nH]1 | cell-free assay, competition with immobilised ligand | – | 0.1 µM | remaining binding | 96% |
| Nc1ncnc2occ(-c3ccc(NC(=O)Nc4cc(C(F)(F)F)ccc4F)cc3)c12 | cell-free assay, inhibitor | – | 20 µM | remaining signal | 6.6% |
| O=C(Nc1cnn(-c2csc(C(=O)NC3COC3)c2)c1)Nc1ccccc1Cl | enzyme activity, inhibitor | – | 5 µM | remaining activity | 120% |
| CNCc1ccc(-c2cc(-c3nc(-c4ccc(S(=O)(=O)C(C)C)cc4)cnc3N)on2)cc1 | enzyme activity, inhibitor | – | 0.4 µM | inhibition | 18% |
| CC(C)(C)c1nc2c(s1)c1nc(N)ncc1c1ccc(NS(=O)(=O)c3c(F)cccc3F)c(F)c12 | enzyme activity, inhibitor, radiometric | – | 1 µM | remaining activity | 89% |
| CN1CC(Oc2cnc(C#N)cc2-c2ccn3nc(NC(=O)C4CC4)cc3c2)C1 | enzyme activity, inhibitor | – | 1 µM | inhibition | 4% |
| Cn1c(=O)n(-c2ccc(C(C)(C)C#N)cc2)c2c3cc(-c4cnc5ccccc5c4)ccc3ncc21 | enzyme activity, inhibitor | – | 10 µM | remaining activity | 89% |
| Cn1c2c(c3ccc(Cl)c(Cl)c31)C(C#N)C(C)(C)NC2=O (stereo not shown) | thermal stability, DSF | – | 10 µM | ΔTm | 0.4 °C |
| CCCOc1ccc(OC)c(F)c1C(=O)c1ccc(C(=O)N[C@@H]2CNC[C@H]2NC(=O)c2ccc3[nH]ncc3c2)cc1 | enzyme activity, inhibitor | – | 10 µM | remaining activity | 85% |
| CN1CCN(c2cnc3c(C4CCN(C(=O)c5ccc(OC(F)(F)F)cc5N)CC4)ncnc3c2)CC1 | cell-free assay, competition with immobilised ligand | – | 1 µM | remaining binding | 82% |

| Compound | test | test system | setting | endpoint | value |
| --- | --- | --- | --- | --- | --- |
| O=C(Nc1cnn(-c2csc(C(=O)NC3COC3)c2)c1)Nc1c(F)cccc1Cl | enzyme activity, inhibitor | – | 5 µM | remaining activity | 93.2% |
| Cc1c(NC(=O)c2cc(C(N)=O)nc3cc(F)ccc23)c(C(F)(F)F)nn1Cc1ccc(C(C)(C)C)cc1 | cell-free assay, competition with immobilised ligand | – | 1 µM | remaining binding | 90% |
| Cn1c2c(Cl)c(Cl)ccc2c2cc(N)[nH]c(=O)c21 | thermal stability, DSF | – | 10 µM | ΔTm | 2.2 °C |
| COc1cc2c(N3CCN(C(=O)Nc4ccc(OC(C)C)cc4)CC3)ncnc2cc1OCCCN1CCCCC1 | cell-free assay | – | 0.5 µM | remaining signal | 94.7% |
| CC(=O)C1=C(C)N(c2cccc(C(F)(F)F)c2)C(=O)N[C@@H]1c1ccc(C#N)nc1 | cell-free assay, competition with immobilised ligand | – | 1 µM | remaining binding | 93.1% |
| CCN1CCN(Cc2ccc(NC(=O)c3ccc(C)c(Oc4ccnc5[nH]ccc45)c3)cc2C(F)(F)F)CC1 | target engagement in cells, inhibitor, chemoproteomics | Huh-7 | 10 µM | inhibition | -56.5% |
| COc1cc(/C=C/C(=O)CC(=O)/C=C/c2ccc(O)c(OC)c2)ccc1O | enzyme activity, inhibitor | – | 1 µM | activity vs control | 42% |
| CC(C)(O)[C@H]1CC[C@H](Nc2ccc3ncc(-c4cccc(C(F)(F)F)c4)n3n2)CC1 | enzyme activity, inhibitor | – | 1 µM | remaining activity | 73.9% |
| N#CC1c2c([nH]c3c(Cl)c(Cl)ccc23)C(=O)NC12CCCCC2 (racemic) | thermal stability, DSF | – | 10 µM | ΔTm | 0.6 °C |
| O=C(N[C@H]1CCCCC/C=C\C2C[C@@]2(C(=O)O)NC(=O)[C@@H]2C[C@@H](Oc3ccncc3)CN2C1=O)OC1CCCC1 (stereo partly shown) | binding, competition with immobilised ligand | – | 1 µM | remaining binding | 76% |
| COc1cc2ncnc(Nc3ccc(Oc4ccccc4)cc3C)c2cc1OC | enzyme activity, inhibitor | – | 1 µM | inhibition | -4% |
| CNC(=O)c1cc(Oc2ccc(NC(=O)Nc3ccc(Cl)c(C(F)(F)F)c3)cc2)ccn1 | cell-free assay, inhibitor | – | 10 µM | inhibition | -8% |
| CCN(CC)c1ccc(C2=NNC(=O)CC2C)cc1[N+](=O)[O-] (stereo not shown) | enzyme activity, inhibitor | – | 10 µM | remaining activity | 87% |
| CC1(C)NC(=O)c2[nH]c3c(Cl)c(Cl)ccc3c2C1C#N (stereo not shown) | thermal stability, DSF | – | 10 µM | ΔTm | 0.2 °C |
| O=C(O)[C@@H]1[C@@H](Cn2nnc3ccccc3c2=O)CC[C@H]1C(=O)c1ccc(OCCC2CCOCC2)cc1 | cell-free assay, competition with immobilised ligand | – | 1 µM | remaining binding | 100% |
| O=C1Nc2ccc(Cl)cc2C1=Cc1cc(Cl)c(O)c(Cl)c1 | cell-free assay | – | 0.5 µM | remaining signal | 31.6% |
| Cc1cnc(NC2CCOCC2)nc1-n1cnc(C(=O)NC(CN)c2cc(F)cc(Cl)c2)c1 (stereo not shown) | enzyme activity, inhibitor, radiometric | – | 1 µM | remaining activity | 108% |
| Cc1ccc(C(=O)Nc2ccc(CN3CCN(C)CC3)c(C(F)(F)F)c2)cc1C#Cc1cnc2cccnn12 | enzyme activity, inhibitor | – | 23.5 nM | remaining activity | 97% |
